Converted amounts (≈) assume the structure as drawn.

One series has as its system Escherichia coli. Kind of series: Inhibitory activity against Escherichia coli EC14. It is filed as functional. An outline of the steps: (§1)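 Agar dilution: compounds were diluted in 0.1 M phosphate buffer, pH 7.0, and mixed at 50 °C into Mueller–Hinton agar with 1% Bacto-Supplement C. Fresh overnight cultures were diluted to about 1 × 10^4 cells/μL and spotted at 1 μL. Plates were incubated overnight at 35 °C in ambient air. MIC (μg/mL) was the lowest concentration preventing visible growth.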
`CS(=O)(=O)OC1=C(C(=O)O)N2C(=O)[C@@H](NC(=O)COc3ccccc3)[C@H]2SC1`: the MIC was determined as 64 µg/mL (≈ 149 µM).

The test system of another series is Escherichia coli. The experiment in a line: In vitro inhibitory activity against Escherichia coli EC14. It is filed as functional. Put shortly: as §1
`N[C@@H](C(=O)N[C@@H]1C(=O)N2C(C(=O)O)=C(Cl)CC[C@H]12)c1ccccc1` [LORACARBEF ANHYDROUS] had an MIC of 0.25 µg/mL (≈ 0.715 µM).
For the compound `COC(=O)C1=C(C(=O)O)N2C(=O)[C@@H](NC(=O)Cc3cccs3)[C@H]2CC1`, the MIC is 1 µg/mL (≈ 2.74 µM).
As to `CO/N=C(\C(=O)N[C@@H]1C(=O)N2C(C(=O)[O-])=C(C[n+]3ccccc3)CC[C@H]12)c1csc(N)n1`, the MIC is 0.03 µg/mL (≈ 0.0657 µM).

Another series has as its system Pseudomonas aeruginosa. The experiment in a line: In vitro inhibitory activity against Pseudomonas aeruginosa X258. It is filed as functional. An outline of the steps: as §1
Compound `N[C@@H](C(=O)N[C@@H]1C(=O)N2C(C(=O)O)=C(Cl)CC[C@H]12)c1ccccc1` [LORACARBEF ANHYDROUS] yielded an MIC of 128 µg/mL (≈ 366 µM).
For the compound `COC(=O)C1=C(C(=O)O)N2C(=O)[C@@H](NC(=O)Cc3cccs3)[C@H]2CC1`, the MIC amounted to 128 µg/mL (≈ 351 µM).
For the compound `CO/N=C(\C(=O)N[C@@H]1C(=O)N2C(C(=O)[O-])=C(C[n+]3ccccc3)CC[C@H]12)c1csc(N)n1`, the MIC came to 2 µg/mL (≈ 4.38 µM).
The compound `CS(=O)(=O)OC1=C(C(=O)O)N2C(=O)[C@@H](NC(=O)COc3ccccc3)[C@H]2SC1` came in with an MIC of 128 µg/mL (≈ 299 µM).

Tested on in another series: not listed separately
The experiment in a line: Half-life is evaluated. It is filed as ADME. Put shortly:
(§2)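 Parent β-lactam loss followed by HPLC, starting at 3.9 × 10^-4–1 × 10^-3 M, at 35 °C and μ = 0.5. pH was held at 10 by a pH-stat adding NaOH. Pseudo-first-order rate constants were derived, with half-lives from these rates. Some runs were done at pH 11, and the constant was taken as 1/10 of the observed value, assuming proportionality to [OH].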
The half-life is how long it takes for the measured level to halve. Read a high half-life as slow loss. In turn, `N[C@@H](C(=O)N[C@@H]1C(=O)N2C(C(=O)O)=C(Cl)CC[C@H]12)c1ccccc1` [LORACARBEF ANHYDROUS] had a half-life of 21.4 h.
The compound `COC(=O)C1=C(C(=O)O)N2C(=O)[C@@H](NC(=O)Cc3cccs3)[C@H]2CC1` showed a half-life of 0.867 h.
`CO/N=C(\C(=O)N[C@@H]1C(=O)N2C(C(=O)[O-])=C(C[n+]3ccccc3)CC[C@H]12)c1csc(N)n1` showed a half-life of 11 h.
Take `CS(=O)(=O)OC1=C(C(=O)O)N2C(=O)[C@@H](NC(=O)COc3ccccc3)[C@H]2SC1`: the half-life is 0.363 h. Against the preceding compound, the half-life is about 30-fold lower.

Tested on in another series: not listed separately
Kind of series: Pseudo-first-order rate constant at pH 10, micro=0.5, 35 degrees Centigrade. It is filed as ADME. An outline of the steps: as §2
Turning to `COC(=O)C1=C(C(=O)O)N2C(=O)[C@@H](NC(=O)Cc3cccs3)[C@H]2CC1`, the K stood at 0.799 h⁻¹.

Tested on in a further series: not listed separately
The experiment in a line: Pseudo-first-order rate constant at pH 10 and 35 degrees Centigrade. It counts as ADME. Put shortly:
as §2
`N[C@@H](C(=O)N[C@@H]1C(=O)N2C(C(=O)O)=C(Cl)CC[C@H]12)c1ccccc1` [LORACARBEF ANHYDROUS] showed a K of 0.0324 h⁻¹.
On the same count and under the same terms, under `CO/N=C(\C(=O)N[C@@H]1C(=O)N2C(C(=O)[O-])=C(C[n+]3ccccc3)CC[C@H]12)c1csc(N)n1` stands 0.0628 h⁻¹; under `CS(=O)(=O)OC1=C(C(=O)O)N2C(=O)[C@@H](NC(=O)COc3ccccc3)[C@H]2SC1`, 1.91 h⁻¹.

A further series relates to Streptococcus pyogenes. Kind of series: In vitro inhibitory activity against Streptococcus pyogenes Park. It counts as functional. Put shortly:
as §1
The compound `N[C@@H](C(=O)N[C@@H]1C(=O)N2C(C(=O)O)=C(Cl)CC[C@H]12)c1ccccc1` [LORACARBEF ANHYDROUS] yielded an MIC of 1 µg/mL (≈ 2.86 µM).
Regarding `CO/N=C(\C(=O)N[C@@H]1C(=O)N2C(C(=O)[O-])=C(C[n+]3ccccc3)CC[C@H]12)c1csc(N)n1`, the MIC came to 0.015 µg/mL (≈ 0.0329 µM).
On the same count and under the same terms, under `CS(=O)(=O)OC1=C(C(=O)O)N2C(=O)[C@@H](NC(=O)COc3ccccc3)[C@H]2SC1` stands 0.015 µg/mL (≈ 0.035 µM).

For the next series, the system named is Enterobacter cloacae. The experiment in a line: In vitro inhibitory activity against Enterobacter cloacae EB5. It counts as functional. Put shortly:
as §1
Regarding `N[C@@H](C(=O)N[C@@H]1C(=O)N2C(C(=O)O)=C(Cl)CC[C@H]12)c1ccccc1` [LORACARBEF ANHYDROUS], the MIC was found to be 4 µg/mL (≈ 11.4 µM).
As to `COC(=O)C1=C(C(=O)O)N2C(=O)[C@@H](NC(=O)Cc3cccs3)[C@H]2CC1`, the MIC was 128 µg/mL (≈ 351 µM).
Regarding `CO/N=C(\C(=O)N[C@@H]1C(=O)N2C(C(=O)[O-])=C(C[n+]3ccccc3)CC[C@H]12)c1csc(N)n1`, the MIC was determined as 0.06 µg/mL (≈ 0.131 µM).
For `CS(=O)(=O)OC1=C(C(=O)O)N2C(=O)[C@@H](NC(=O)COc3ccccc3)[C@H]2SC1`, the MIC amounted to 128 µg/mL (≈ 299 µM).

Another series concerns Staphylococcus aureus. The experiment in a line: In vitro inhibitory activity against Staphylococcus aureus X1.1. It is filed as functional. An outline of the steps: as §1
On to `N[C@@H](C(=O)N[C@@H]1C(=O)N2C(C(=O)O)=C(Cl)CC[C@H]12)c1ccccc1` [LORACARBEF ANHYDROUS], for which the MIC is 2 µg/mL (≈ 5.72 µM).
For the compound `COC(=O)C1=C(C(=O)O)N2C(=O)[C@@H](NC(=O)Cc3cccs3)[C@H]2CC1`, the MIC was found to be 0.25 µg/mL (≈ 0.686 µM).
Turning to `CO/N=C(\C(=O)N[C@@H]1C(=O)N2C(C(=O)[O-])=C(C[n+]3ccccc3)CC[C@H]12)c1csc(N)n1`, the MIC stood at 4 µg/mL (≈ 8.76 µM).
Compound `CS(=O)(=O)OC1=C(C(=O)O)N2C(=O)[C@@H](NC(=O)COc3ccccc3)[C@H]2SC1` yielded an MIC of 0.125 µg/mL (≈ 0.292 µM).

A further series relates to Providencia rettgeri. Kind of series: In vitro inhibitory activity against Proteus rettgeri C24. It is filed as functional. An outline of the steps: as §1
As to `N[C@@H](C(=O)N[C@@H]1C(=O)N2C(C(=O)O)=C(Cl)CC[C@H]12)c1ccccc1` [LORACARBEF ANHYDROUS], the MIC is 128 µg/mL (≈ 366 µM).
On to `COC(=O)C1=C(C(=O)O)N2C(=O)[C@@H](NC(=O)Cc3cccs3)[C@H]2CC1`, for which the MIC is 8 µg/mL (≈ 22 µM).
In turn, `CO/N=C(\C(=O)N[C@@H]1C(=O)N2C(C(=O)[O-])=C(C[n+]3ccccc3)CC[C@H]12)c1csc(N)n1` showed an MIC of 0.06 µg/mL (≈ 0.131 µM).
Compound `CS(=O)(=O)OC1=C(C(=O)O)N2C(=O)[C@@H](NC(=O)COc3ccccc3)[C@H]2SC1` showed an MIC of 128 µg/mL (≈ 299 µM).

The next series relates to Klebsiella pneumoniae. Kind of series: In vitro inhibitory activity against Klebsiella X26. It counts as functional. An outline of the steps: as §1
In turn, `N[C@@H](C(=O)N[C@@H]1C(=O)N2C(C(=O)O)=C(Cl)CC[C@H]12)c1ccccc1` [LORACARBEF ANHYDROUS] registered an MIC of 0.25 µg/mL (≈ 0.715 µM).
On to `COC(=O)C1=C(C(=O)O)N2C(=O)[C@@H](NC(=O)Cc3cccs3)[C@H]2CC1`, for which the MIC was determined as 0.25 µg/mL (≈ 0.686 µM).
Regarding `CO/N=C(\C(=O)N[C@@H]1C(=O)N2C(C(=O)[O-])=C(C[n+]3ccccc3)CC[C@H]12)c1csc(N)n1`, the MIC amounted to 0.03 µg/mL (≈ 0.0657 µM).
Take `CS(=O)(=O)OC1=C(C(=O)O)N2C(=O)[C@@H](NC(=O)COc3ccccc3)[C@H]2SC1`: the MIC came out at 8 µg/mL (≈ 18.7 µM).

The test system of a further series is Haemophilus influenzae. Kind of series: In vitro inhibitory activity against Haemophilus influenza C.L. It counts as functional. An outline of the steps:
as §1
Consider `N[C@@H](C(=O)N[C@@H]1C(=O)N2C(C(=O)O)=C(Cl)CC[C@H]12)c1ccccc1` [LORACARBEF ANHYDROUS], for which the MIC amounted to 0.5 µg/mL (≈ 1.43 µM).
In turn, `COC(=O)C1=C(C(=O)O)N2C(=O)[C@@H](NC(=O)Cc3cccs3)[C@H]2CC1` yielded an MIC of 1 µg/mL (≈ 2.74 µM).
`CO/N=C(\C(=O)N[C@@H]1C(=O)N2C(C(=O)[O-])=C(C[n+]3ccccc3)CC[C@H]12)c1csc(N)n1` displayed an MIC of 0.5 µg/mL (≈ 1.1 µM).
Still for that read-out and setting: as for `CS(=O)(=O)OC1=C(C(=O)O)N2C(=O)[C@@H](NC(=O)COc3ccccc3)[C@H]2SC1`, the figure is 4 µg/mL (≈ 9.34 µM).
